What is called pIC50 is the negative decadic logarithm of the IC50, by convention in mol/L. As usually defined, the inhibition is how much of the control response was suppressed.

pIC50: −log10 of the molar value.

Data set [1] concerns the target Bifunctional dihydrofolate reductase-thymidylate synthase (Leishmania major, UniProt P07382). The data set is described as follows: Inhibition of recombinant Leishmania major DHFR-TS expressed in Escherichia coli BL21 (DE3) cells using dihydrofolate as substrate in presence of NADPH by spectrophotometric analysis.
The target of another data set is T1, Dihydrofolate reductase (Homo sapiens, UniProt P00374).
T1 sequence (P00374 whole entry): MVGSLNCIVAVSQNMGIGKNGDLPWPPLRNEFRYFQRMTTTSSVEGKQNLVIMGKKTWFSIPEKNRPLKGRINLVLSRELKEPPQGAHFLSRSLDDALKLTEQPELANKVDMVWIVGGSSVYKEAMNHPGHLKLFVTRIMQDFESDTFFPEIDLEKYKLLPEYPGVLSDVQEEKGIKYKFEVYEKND
The data set is described as follows: Inhibition of recombinant human DHFR expressed in Escherichia coli BL21 (DE3) cells using dihydrofolate as substrate in presence of NADPH by spectrophotometric analysis. It counts as toxicity.

For another data set, the target named is T2, CYP1A2 (Homo sapiens, UniProt P05177).
T2 sequence (P05177 whole entry): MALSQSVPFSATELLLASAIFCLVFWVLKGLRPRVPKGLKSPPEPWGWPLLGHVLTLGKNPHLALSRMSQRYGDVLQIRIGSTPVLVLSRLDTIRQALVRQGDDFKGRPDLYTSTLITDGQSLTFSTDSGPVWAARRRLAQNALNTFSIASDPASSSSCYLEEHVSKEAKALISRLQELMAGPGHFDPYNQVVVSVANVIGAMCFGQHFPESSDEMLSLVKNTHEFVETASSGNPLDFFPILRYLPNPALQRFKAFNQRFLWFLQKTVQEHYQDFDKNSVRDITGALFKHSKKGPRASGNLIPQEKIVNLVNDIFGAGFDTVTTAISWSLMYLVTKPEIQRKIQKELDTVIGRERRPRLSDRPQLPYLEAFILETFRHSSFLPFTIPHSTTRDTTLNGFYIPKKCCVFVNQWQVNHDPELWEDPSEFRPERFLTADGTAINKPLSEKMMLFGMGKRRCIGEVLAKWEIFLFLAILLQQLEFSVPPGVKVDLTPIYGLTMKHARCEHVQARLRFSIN
Description: Inhibition of CYP1A2 (unknown origin) expressed in baculovirus-infected insect cells at 10 uM using CYP/Luciferin as substrate incubated for 30 mins in presence of NADPH by luminescence based analysis relative to control. Particulars: probe CYP/Luciferin. It counts as ADME. The method, boiled down: (§1)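 Tested at 10 μM using microsomal preparations of each CYP isoform from baculovirus-infected insect cells on a luminescent P450-Glo platform. The enzyme acts on its substrate to give light, and a fall in luminescence indicates inhibition.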

The test system of data set [2] is human DHFR versus Leishmania major PTR1. Description: Selectivity index, ratio of IC50 for human DHFR to IC50 for Leishmania major PTR1. It counts as toxicity. Particulars: read-out: Ratio IC50.
In the next data set the test system is 786-0. The data set is described as follows: Mitochondrial toxicity in human 786-0 cells at 10 uM incubated with compound for 6 hrs followed by incubation with MitoTracker Red chloromethyl-X-rosamine dye for 45 mins by imaging analysis relative to control. It counts as cell-based. Particulars: 786-0, 6 h. The procedure, abridged: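 Tested at 10 μM. 786-O cells kept in RPMI-1640 with 2 mM glutamine, 10% FCS, streptomycin 100 μg/mL and penicillin G 100 U/mL. Mitochondrial toxicity read as MitoTracker Red (chloromethyl-X-rosamine) uptake by high-content imaging.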

The subject of data set [3] is human DHFR versus Trypanosoma brucei PTR1. Description: Selectivity index, ratio of IC50 for human DHFR to IC50 for Trypanosoma brucei PTR1. It counts as toxicity. Particulars: read-out: Ratio IC50.
The subject of data set [4] is human DHFR versus Trypanosoma brucei DHFR. The data set is described as follows: Selectivity index, ratio of IC50 for human DHFR to IC50 for Trypanosoma brucei DHFR. The settings on record: read-out: Ratio IC50. It counts as toxicity.
Data set [5] deals with human DHFR versus Leishmania major DHFR. Description: Selectivity index, ratio of IC50 for human DHFR to IC50 for Leishmania major DHFR. It counts as toxicity. Particulars: read-out: Ratio IC50.
For the next data set, the target named is T3, Pteridine reductase 1 (Leishmania major, UniProt Q01782).
T3 sequence (Q01782 whole entry): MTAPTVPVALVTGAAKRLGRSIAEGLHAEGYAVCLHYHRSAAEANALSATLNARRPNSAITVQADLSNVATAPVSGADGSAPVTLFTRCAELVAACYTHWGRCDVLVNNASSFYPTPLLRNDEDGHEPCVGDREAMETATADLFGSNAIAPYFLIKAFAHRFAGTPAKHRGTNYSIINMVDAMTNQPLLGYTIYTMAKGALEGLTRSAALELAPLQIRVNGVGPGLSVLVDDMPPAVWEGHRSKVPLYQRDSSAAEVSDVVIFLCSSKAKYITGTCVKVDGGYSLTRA
Description: Inhibition of recombinant Leishmania major PTR1 expressed in Escherichia coli BL21 (DE3) cells using H2B as substrate in presence of cytochrome c and NADPH by envision multilabel reader.

The subject of another data set is A549. Description: Cytotoxicity against human A549 cells at 10 uM measured after 48 hrs by Celltiter-Glo assay relative to control. The data set is classed as toxicity, cell-based. Particulars: a549, 48 h. The method, boiled down: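 Tested at 10 μM. A549 cells grown in DMEM with 10% FCS, streptomycin 100 μg/mL and penicillin G 100 U/mL. Viability read as cellular ATP by CellTiter-Glo luminescence.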
(In general: In ATP-based viability assays light output follows the ATP content of the culture.)

Another data set deals with CYP2C19 (Homo sapiens, UniProt P33261). The data set is described as follows: Inhibition of CYP2C19 (unknown origin) expressed in baculovirus-infected insect cells at 10 uM using CYP/Luciferin as substrate incubated for 30 mins in presence of NADPH by luminescence based analysis relative to control. It counts as ADME. Particulars: probe CYP/Luciferin. The procedure, abridged: as §1

Data set [6] has as its target Bifunctional dihydrofolate reductase-thymidylate synthase (Trypanosoma brucei brucei, UniProt Q27783). The data set is described as follows: Inhibition of recombinant Trypanosoma brucei DHFR-TS expressed in Escherichia coli BL21 (DE3) cells using dihydrofolate as substrate in presence of NADPH by spectrophotometric analysis.
For data set [7], the target named is T4, Pteridine reductase, putative (Trypanosoma brucei, UniProt Q581W1).
T4 sequence (Q581W1 whole entry): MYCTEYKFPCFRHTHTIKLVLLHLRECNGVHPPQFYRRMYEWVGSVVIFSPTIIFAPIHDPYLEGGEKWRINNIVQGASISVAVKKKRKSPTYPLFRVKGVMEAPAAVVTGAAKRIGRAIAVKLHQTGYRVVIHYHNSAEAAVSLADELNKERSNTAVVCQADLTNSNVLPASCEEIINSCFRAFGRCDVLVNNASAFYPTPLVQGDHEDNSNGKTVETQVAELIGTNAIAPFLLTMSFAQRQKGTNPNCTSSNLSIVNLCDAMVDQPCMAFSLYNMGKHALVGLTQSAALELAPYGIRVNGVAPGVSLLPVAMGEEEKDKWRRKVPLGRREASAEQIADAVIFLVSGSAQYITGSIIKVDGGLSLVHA
The data set is described as follows: Inhibition of recombinant Trypanosoma brucei PTR1 expressed in Escherichia coli BL21 (DE3) cells using H2B as substrate in presence of cytochrome c and NADPH by envision multilabel reader.

In the next data set the target is CYP2C9 (Homo sapiens, UniProt P11712). Description: Inhibition of CYP2C9 (unknown origin) expressed in baculovirus-infected insect cells at 10 uM using CYP/Luciferin as substrate incubated for 30 mins in presence of NADPH by luminescence based analysis relative to control. It counts as ADME. Particulars: probe CYP/Luciferin. The procedure, abridged: as §1
A further data set has as its target CYP2D6 (Homo sapiens, UniProt P10635). Description: Inhibition of CYP2D6 (unknown origin) expressed in baculovirus-infected insect cells at 10 uM using CYP/Luciferin as substrate incubated for 30 mins in presence of NADPH by luminescence based analysis relative to control. The data set is classed as ADME. The settings on record: probe CYP/Luciferin. The procedure, abridged:
as §1

Bifunctional dihydrofolate reductase-thymidylate synthase (Trypanosoma brucei brucei, UniProt Q27783), sequence (Q27783 whole entry): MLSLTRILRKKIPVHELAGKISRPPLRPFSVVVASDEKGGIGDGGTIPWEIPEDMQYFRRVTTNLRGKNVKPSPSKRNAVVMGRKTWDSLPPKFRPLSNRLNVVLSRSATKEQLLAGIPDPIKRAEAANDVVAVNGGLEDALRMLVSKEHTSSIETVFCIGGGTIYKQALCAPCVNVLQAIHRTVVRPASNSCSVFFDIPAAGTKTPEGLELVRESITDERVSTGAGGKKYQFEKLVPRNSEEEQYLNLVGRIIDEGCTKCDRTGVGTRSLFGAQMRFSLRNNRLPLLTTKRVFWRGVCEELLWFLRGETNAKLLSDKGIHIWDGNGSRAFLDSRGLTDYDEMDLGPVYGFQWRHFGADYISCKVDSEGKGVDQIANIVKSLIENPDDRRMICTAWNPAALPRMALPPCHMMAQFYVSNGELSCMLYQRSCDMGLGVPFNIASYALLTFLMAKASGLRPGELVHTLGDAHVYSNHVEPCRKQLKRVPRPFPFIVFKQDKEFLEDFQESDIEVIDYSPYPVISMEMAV
Bifunctional dihydrofolate reductase-thymidylate synthase (Leishmania major, UniProt P07382), sequence (P07382 whole entry): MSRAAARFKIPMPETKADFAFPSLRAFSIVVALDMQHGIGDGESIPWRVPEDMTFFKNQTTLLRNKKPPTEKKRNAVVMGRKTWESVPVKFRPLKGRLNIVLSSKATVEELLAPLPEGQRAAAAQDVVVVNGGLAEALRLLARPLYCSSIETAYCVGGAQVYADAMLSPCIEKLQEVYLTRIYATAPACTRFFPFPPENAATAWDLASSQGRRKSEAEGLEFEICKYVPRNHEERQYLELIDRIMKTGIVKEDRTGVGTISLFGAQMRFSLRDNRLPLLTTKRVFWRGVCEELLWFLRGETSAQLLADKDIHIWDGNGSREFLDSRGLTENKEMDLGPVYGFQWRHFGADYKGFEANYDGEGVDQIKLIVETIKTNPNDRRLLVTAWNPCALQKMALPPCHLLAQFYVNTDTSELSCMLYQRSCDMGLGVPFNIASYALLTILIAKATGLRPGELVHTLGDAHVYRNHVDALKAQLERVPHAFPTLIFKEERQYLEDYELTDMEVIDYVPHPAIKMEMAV
CYP2D6, sequence (P10635 whole entry): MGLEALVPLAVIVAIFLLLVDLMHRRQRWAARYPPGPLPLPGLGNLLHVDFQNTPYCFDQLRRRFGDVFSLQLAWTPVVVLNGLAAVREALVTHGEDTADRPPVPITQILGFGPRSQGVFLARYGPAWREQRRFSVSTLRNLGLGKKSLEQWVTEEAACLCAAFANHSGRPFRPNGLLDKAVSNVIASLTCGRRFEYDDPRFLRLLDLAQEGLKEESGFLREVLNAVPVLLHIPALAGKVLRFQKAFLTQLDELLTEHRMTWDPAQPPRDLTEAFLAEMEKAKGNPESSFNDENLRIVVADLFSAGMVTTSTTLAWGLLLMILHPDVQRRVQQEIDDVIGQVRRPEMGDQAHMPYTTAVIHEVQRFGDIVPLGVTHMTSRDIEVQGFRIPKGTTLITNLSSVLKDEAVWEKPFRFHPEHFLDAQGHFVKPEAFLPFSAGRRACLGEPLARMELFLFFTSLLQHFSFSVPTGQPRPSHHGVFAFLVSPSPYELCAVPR
CYP2C19, sequence (P33261 whole entry): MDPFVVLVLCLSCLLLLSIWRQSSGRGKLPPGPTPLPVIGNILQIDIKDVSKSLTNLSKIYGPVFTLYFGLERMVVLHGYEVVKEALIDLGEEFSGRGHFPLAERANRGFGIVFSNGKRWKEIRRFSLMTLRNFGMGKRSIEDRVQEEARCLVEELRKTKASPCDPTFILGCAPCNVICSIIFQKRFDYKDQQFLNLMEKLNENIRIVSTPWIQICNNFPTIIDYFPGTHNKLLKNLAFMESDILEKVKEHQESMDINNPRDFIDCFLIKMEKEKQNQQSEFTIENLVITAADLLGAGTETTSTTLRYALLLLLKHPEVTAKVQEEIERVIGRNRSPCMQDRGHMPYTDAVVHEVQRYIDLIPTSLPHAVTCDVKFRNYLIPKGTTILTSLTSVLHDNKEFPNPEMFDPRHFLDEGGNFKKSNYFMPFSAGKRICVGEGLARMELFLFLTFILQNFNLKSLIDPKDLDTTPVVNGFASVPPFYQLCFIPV
CYP2C9, sequence (P11712 whole entry): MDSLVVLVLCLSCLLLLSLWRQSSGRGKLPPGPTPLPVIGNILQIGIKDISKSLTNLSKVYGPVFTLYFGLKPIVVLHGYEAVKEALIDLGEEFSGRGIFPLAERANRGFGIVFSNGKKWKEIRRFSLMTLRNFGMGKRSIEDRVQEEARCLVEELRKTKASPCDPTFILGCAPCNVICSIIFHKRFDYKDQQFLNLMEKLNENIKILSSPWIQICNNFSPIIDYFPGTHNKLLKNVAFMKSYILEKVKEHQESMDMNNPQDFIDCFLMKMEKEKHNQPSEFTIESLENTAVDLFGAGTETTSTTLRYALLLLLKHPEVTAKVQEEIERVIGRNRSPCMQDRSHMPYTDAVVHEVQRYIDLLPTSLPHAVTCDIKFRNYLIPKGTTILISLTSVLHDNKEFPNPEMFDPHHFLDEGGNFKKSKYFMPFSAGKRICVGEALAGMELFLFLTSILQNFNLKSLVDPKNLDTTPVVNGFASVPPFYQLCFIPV

For `COC(=O)C1CCN(C(=O)Cc2ccc(NCc3cnc4nc(N)nc(N)c4n3)cc2)CC1`, the pIC50 was 6.07 in data set [1]; 4.46 at Dihydrofolate reductase; 5.94 on Pteridine reductase 1; 6.21 in data set [6]; 6.85 in data set [7]. Besides, the inhibition at 0.5 h, 10 µM on CYP1A2 and at CYP2C19 was 12% in each case. Moreover, the selectivity ratio turned out to be 31 in [2], 250 in data set [3], 56 in data set [4] and 41 in data set [5]. For the same compound, the results for the Activity in the data set on 786-0 and with A549 were 0% and 100%, respectively.
As for `COC(=O)C1CCN(C(=O)c2ccc(N(CCCO)Cc3cnc4nc(N)nc(N)c4n3)cc2)CC1`, the pIC50 in [1] was 6.12; at Dihydrofolate reductase, 4.82; at Pteridine reductase 1 it was 6.66; in [6], 6.37; in data set [7], 7.52. In addition, the selectivity ratio came out at 68 in data set [2], 500 in [3], 35 in data set [4] and 20 in data set [5]. Further, the Activity is listed as 0% in the data set on 786-0 and 100% in the data set with A549. Also, the inhibition at 0.5 h, 10 µM on CYP2C9 is 17%.
With `COC(=O)C1CCN(C(=O)c2ccc(N(CCO)Cc3cnc4nc(N)nc(N)c4n3)cc2)CC1`, the pIC50 is 5.92 in [1], 5.90 in [6] and 6.70 in [7]. For the same compound, the inhibition at 0.5 h, 10 µM on CYP2D6 stood at 0%. Besides, the Activity worked out at 0% with 786-0 and 100% in the data set on A549.
